Measured values published in ChEMBL document CHEMBL3272147, “Nonapeptide ethylamide inhibitors of the luteinizing hormone-releasing hormone (LH-RH) having a D-alanyl residue in position 6 and variations at positions 2 and 3” (1977).
Calls of active or inactive are those of the source. The calls are words filed in the database; no cut-off is given here.

What was measured:
[1] = molecular target: T1, Gonadotropin-releasing hormone receptor (Rattus norvegicus) (UniProt P30969); assay: (§1) Antagonist activity at LH-RH receptor in Sprague-Dawley rat pituitary gland assessed as change in 0.3 ng/mL LH-RH-induced luteinizing hormone release in medium at 10 ug/ml preincubated for 2 hrs followed by LH-RH addition at 5th and 6th hr 5 mins post drug addition and measured every hour for 4 hrs by RIA relative to vehicle-treated control
T1 sequence (whole entry): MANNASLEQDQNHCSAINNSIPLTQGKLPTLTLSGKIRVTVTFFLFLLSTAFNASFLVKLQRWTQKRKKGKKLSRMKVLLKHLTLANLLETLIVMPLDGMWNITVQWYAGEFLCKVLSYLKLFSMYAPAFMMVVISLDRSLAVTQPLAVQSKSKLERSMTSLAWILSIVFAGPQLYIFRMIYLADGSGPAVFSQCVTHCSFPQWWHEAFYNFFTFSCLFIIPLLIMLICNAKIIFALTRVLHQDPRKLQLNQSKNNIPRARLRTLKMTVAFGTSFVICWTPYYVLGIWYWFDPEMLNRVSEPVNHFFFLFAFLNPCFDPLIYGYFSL
Summary of the method: (§2)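 Two pituitaries from 20-day-old female Sprague-Dawley rats per 1 mL lactated Ringer's, incubated 6 h at 37 °C with shaking, medium collected and replaced hourly for LH/FSH RIA. Analogue added at I3, I4, I5 and I6; LH-RH added 5 min after the peptide at I5 and I6. Results given as Δ ng/mL against LH-LER-1240-2 and NIH-FSH-S1-based standards, with SEM and p.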

[2] = molecular target: T1, Gonadotropin-releasing hormone receptor (Rattus norvegicus); assay: as §1, with “1” for “10”; summary of the method: as §2
[3] = molecular target: T1, Gonadotropin-releasing hormone receptor (Rattus norvegicus); assay: Agonist activity at LH-RH receptor in Sprague-Dawley rat pituitary gland assessed as change in luteinizing hormone release in medium at 100 ug/ml incubated for 4 hrs measured every hour for 4 hrs by RIA relative to vehicle-treated control
Summary of the method: (§3)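 Pituitaries from 20-day-old female Sprague-Dawley rats, two per 1 mL lactated Ringer's, incubated 6 h total at 37 °C with shaking. Medium removed hourly for LH and FSH RIA and replaced with fresh medium. Analogue alone added at I3–I6. Values expressed as ng of standards LH-LER-1240-2 (0.60 NIH-LH-S1 unit/mg) and FSH 2.1 × NIH-FSH-S1 units/mg; change versus control with SEM and p.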

[4] = molecular target: T1, Gonadotropin-releasing hormone receptor (Rattus norvegicus); assay: as §1, with “follicle-stimulating” for “luteinizing”; summary of the method: as §2
[5] = molecular target: T1, Gonadotropin-releasing hormone receptor (Rattus norvegicus); assay: as §1, with “follicle-stimulating” for “luteinizing”, “1” for “10”; summary of the method: as §2
[6] = molecular target: T1, Gonadotropin-releasing hormone receptor (Rattus norvegicus); assay: Agonist activity at LH-RH receptor in Sprague-Dawley rat pituitary gland assessed as change in follicle-stimulating hormone release in medium at 100 ug/ml incubated for 4 hrs measured every hour for 4 hrs by RIA relative to vehicle-treated control; summary of the method: as §3
[7] = molecular target: T1, Gonadotropin-releasing hormone receptor (Rattus norvegicus); assay: as §1, with “0.1” for “10”; summary of the method: as §2
[8] = molecular target: T1, Gonadotropin-releasing hormone receptor (Rattus norvegicus); assay: as §1, with “follicle-stimulating” for “luteinizing”, “0.1” for “10”; summary of the method: as §2
[9] = molecular target: T1, Gonadotropin-releasing hormone receptor (Rattus norvegicus); assay: as §1, with “0.6” for “0.3”, “0.1” for “10”; summary of the method: as §2
[10] = molecular target: T1, Gonadotropin-releasing hormone receptor (Rattus norvegicus); assay: as §1, with “0.6” for “0.3”, “1” for “10”; summary of the method: as §2
[11] = molecular target: T1, Gonadotropin-releasing hormone receptor (Rattus norvegicus); assay: as §1, with “0.6” for “0.3”; summary of the method: as §2
[12] = molecular target: T1, Gonadotropin-releasing hormone receptor (Rattus norvegicus); assay: as §1, with “0.6” for “0.3”, “follicle-stimulating” for “luteinizing”, “0.1” for “10”; summary of the method: as §2
[13] = molecular target: T1, Gonadotropin-releasing hormone receptor (Rattus norvegicus); assay: as §1, with “0.6” for “0.3”, “follicle-stimulating” for “luteinizing”, “1” for “10”; summary of the method: as §2
[14] = molecular target: T1, Gonadotropin-releasing hormone receptor (Rattus norvegicus); assay: as §1, with “0.6” for “0.3”, “follicle-stimulating” for “luteinizing”; summary of the method: as §2
[15] = system: Rattus norvegicus; assay: Inhibition of ovulation in 4 day cycling rat at 1.5 mg, sc administered through corn oil between 12 to 12:30 pm on proestrous stage; type: functional, organism-based
Summary of the method: (§4)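 Antiovulation test in 4-day cycling rats. A single sc injection of analogue in corn oil was given between 12 and 12:30 p.m. on proestrus. Controls received 0.3 mL of vehicle. Ova shed were counted on estrus.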

[16] = system: Rattus norvegicus; assay: Inhibition of ovulation in 4 day cycling rat at 750 ug, sc administered through corn oil between 12 to 12:30 pm on proestrous stage; type: functional; summary of the method: as §4
[17] = molecular target: T1, Gonadotropin-releasing hormone receptor (Rattus norvegicus); assay: Agonist activity at LH-RH receptor in Sprague-Dawley rat pituitary gland assessed as change in luteinizing hormone release in medium at 10 ug/ml incubated for 4 hrs measured every hour for 4 hrs by RIA relative to vehicle-treated control; summary of the method: as §3
[18] = molecular target: T1, Gonadotropin-releasing hormone receptor (Rattus norvegicus); assay: Agonist activity at LH-RH receptor in Sprague-Dawley rat pituitary gland assessed as change in follicle-stimulating hormone release in medium at 10 ug/ml incubated for 4 hrs measured every hour for 4 hrs by RIA relative to vehicle-treated control; summary of the method: as §3
[19] = molecular target: T1, Gonadotropin-releasing hormone receptor (Rattus norvegicus); assay: as §1, with “100” for “10”; summary of the method: as §2
[20] = molecular target: T1, Gonadotropin-releasing hormone receptor (Rattus norvegicus); assay: as §1, with “follicle-stimulating” for “luteinizing”, “100” for “10”; summary of the method: as §2

| Activity [1] [ng/mL] | Activity [2] [ng/mL] | Activity [3] [ng/mL] | Activity [4] [ng/mL] | Activity [5] [ng/mL] | Activity [6] [ng/mL] | Activity [7] [ng/mL] | Activity [8] [ng/mL] | Activity [9] [ng/mL] | Activity [10] [ng/mL] | Activity [11] [ng/mL] | Activity [12] [ng/mL] | Activity [13] [ng/mL] | Activity [14] [ng/mL] | Activity [17] [ng/mL] | Activity [18] [ng/mL] | Activity [19] [ng/mL] | Activity [20] [ng/mL] | SMILES | inhibition [15] | inhibition [16] |
| --- | --- | --- | --- | --- | --- | --- | --- | --- | --- | --- | --- | --- | --- | --- | --- | --- | --- | --- | --- | --- |
| -53 | 186 | 61 | 1760 | 3330 | -227 |  |  |  |  |  |  |  |  |  |  |  |  | CCNC(=O)[C@@H]1CCCN1C(=O)[C@H](CCCNC(=N)N)NC(=O)[C@H](CC(C)C)NC(=O)[C@@H](C)NC(=O)[C@H](Cc1ccc(O)cc1)NC(=O)[C@H](CO)NC(=O)[C@H](CC(C)C)NC(=O)[C@@H](NC(=O)[C@@H]1CCC(=O)N1)[C@@H](C)CC |  |  |
| 45 | 93 |  | 2000 | 3900 |  | 213 | 5120 |  |  |  |  |  |  |  |  |  |  | CCC[C@H](NC(=O)[C@H](CC(C)C)NC(=O)[C@@H]1CCC(=O)N1)C(=O)N[C@@H](CO)C(=O)N[C@@H](Cc1ccc(O)cc1)C(=O)N[C@H](C)C(=O)N[C@@H](CC(C)C)C(=O)N[C@@H](CCCNC(=N)N)C(=O)N1CCC[C@H]1C(=O)NCC |  |  |
|  |  | 18 |  |  | 564 |  |  | 193 | 73 | 36 | 7370 | 3090 | -1 |  |  |  |  | CCNC(=O)[C@@H]1CCCN1C(=O)[C@H](CCCNC(=N)N)NC(=O)[C@H](CC(C)C)NC(=O)[C@@H](C)NC(=O)[C@H](Cc1ccc(O)cc1)NC(=O)[C@H](CO)NC(=O)[C@H](CC(C)C)NC(=O)[C@H](Cc1c[nH]c2ccccc12)NC(=O)[C@@H]1CCC(=O)N1 | Active | Active |
| 28 | 70 | 13 | 1630 | 2240 | -282 |  |  |  |  |  |  |  |  |  |  | 12 | -516 | CCCC[C@H](NC(=O)[C@H](CC(C)C)NC(=O)[C@@H]1CCC(=O)N1)C(=O)N[C@@H](CO)C(=O)N[C@@H](Cc1ccc(O)cc1)C(=O)N[C@H](C)C(=O)N[C@@H](CC(C)C)C(=O)N[C@@H](CCCNC(=N)N)C(=O)N1CCC[C@H]1C(=O)NCC |  |  |

Further lines, the compound ahead of its results:

| SMILES | Activity [1] [ng/mL] | Activity [2] [ng/mL] | Activity [3] [ng/mL] | Activity [4] [ng/mL] | Activity [5] [ng/mL] | Activity [6] [ng/mL] | Activity [7] [ng/mL] | Activity [8] [ng/mL] | Activity [9] [ng/mL] | Activity [10] [ng/mL] | Activity [11] [ng/mL] | Activity [12] [ng/mL] | Activity [13] [ng/mL] | Activity [14] [ng/mL] | Activity [17] [ng/mL] | Activity [18] [ng/mL] | Activity [19] [ng/mL] | Activity [20] [ng/mL] | inhibition [15] | inhibition [16] |
| --- | --- | --- | --- | --- | --- | --- | --- | --- | --- | --- | --- | --- | --- | --- | --- | --- | --- | --- | --- | --- |
| CCC[C@H](NC(=O)[C@H](Cc1ccccc1)NC(=O)[C@@H]1CCC(=O)N1)C(=O)N[C@@H](CO)C(=O)N[C@@H](Cc1ccc(O)cc1)C(=O)N[C@H](C)C(=O)N[C@@H](CC(C)C)C(=O)N[C@@H](CCCNC(=N)N)C(=O)N1CCC[C@H]1C(=O)NCC |  |  | -66 |  |  | -204 |  |  | 221 | 32 | -7 | 3980 | 2700 | -883 |  |  |  |  |  |  |
| CCNC(=O)[C@@H]1CCCN1C(=O)[C@H](CCCNC(=N)N)NC(=O)[C@H](CC(C)C)NC(=O)[C@@H](C)NC(=O)[C@H](Cc1ccc(O)cc1)NC(=O)[C@H](CO)NC(=O)[C@H](CC(C)C)NC(=O)[C@@H](NC(=O)[C@@H]1CCC(=O)N1)C(C)C | 63 | 272 |  | 1640 | 4320 |  |  |  |  |  |  |  |  |  | 8 | 490 |  |  |  |  |
| CCNC(=O)[C@@H]1CCCN1C(=O)[C@H](CCCNC(=N)N)NC(=O)[C@H](CC(C)C)NC(=O)[C@@H](C)NC(=O)[C@H](Cc1ccc(O)cc1)NC(=O)[C@H](CO)NC(=O)[C@H](CC)NC(=O)[C@H](CC(C)C)NC(=O)[C@@H]1CCC(=O)N1 | 150 |  | 1 | 3480 |  | 866 |  |  |  |  |  |  |  |  |  |  | 45 | 1780 |  |  |
| CCNC(=O)[C@@H]1CCCN1C(=O)[C@H](CCCNC(=N)N)NC(=O)[C@H](CC(C)C)NC(=O)[C@@H](C)NC(=O)[C@H](Cc1ccc(O)cc1)NC(=O)[C@H](CO)NC(=O)[C@H](CC(C)C)NC(=O)[C@H](CC(C)C)NC(=O)[C@@H]1CCC(=O)N1 | 45 | 60 | 73 | 1460 | 3980 | 712 | 166 | 5110 |  |  |  |  |  |  |  |  |  |  |  |  |
| CCNC(=O)[C@@H]1CCCN1C(=O)[C@H](CCCNC(=N)N)NC(=O)[C@H](CC(C)C)NC(=O)[C@@H](C)NC(=O)[C@H](Cc1ccc(O)cc1)NC(=O)[C@H](CO)NC(=O)CNC(=O)[C@H](CC(C)C)NC(=O)[C@@H]1CCC(=O)N1 |  |  | -6 |  |  | -782 |  |  |  |  |  |  |  |  |  |  | 169 | 3310 |  |  |
| CCNC(=O)[C@@H]1CCCN1C(=O)[C@H](CCCNC(=N)N)NC(=O)[C@H](CC(C)C)NC(=O)[C@@H](C)NC(=O)[C@H](Cc1ccc(O)cc1)NC(=O)[C@H](CO)NC(=O)[C@H](CC(C)C)NC(=O)[C@H](Cc1ccccc1)NC(=O)[C@@H]1CCC(=O)N1 | 47 | 77 | 59 | 549 | 1560 | 1380 | 130 | 3120 |  |  |  |  |  |  |  |  |  |  |  |  |
